According to ChEMBL document CHEMBL4673378, “Investigating the effects of the core nitrogen atom configuration on the thermodynamic solubility of 6,5-bicyclic heterocycles” (Bioorg Med Chem Lett, 2021):
≈ marks a conversion by molar mass, not a printed value.

Tests used:
Format in all cases: physicochemical
[1] = Melting point of the compound using amorphous form of sample
[2] = Thermodynamic solubility of compound in SLF at pH 6.9 using amorphous form of sample; details: read-out: Therm_solubility
Method in brief: (§1)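 Thermodynamic solubility was measured from solid in Simulated Lung Fluid, buffered at pH 6.9 and containing 0.75 mM lecithin plus bovine serum albumin, reported in μg/mL. Runs were at least duplicate unless otherwise footnoted. Amorphous or crystalline material was used, as the line states.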

[3] = Thermodynamic solubility of compound in FaSSIF at pH 6.5 using amorphous form of sample; details: read-out: Therm_solubility
Method in brief: (§2)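 Thermodynamic solubility in Fasted State Simulated Intestinal Fluid, buffered at pH 6.5 and containing 0.75 mM lecithin, reported in μg/mL. Runs were at least duplicate unless otherwise footnoted. Solid form was amorphous or crystalline, as the line states.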

[4] = Ionization constant, pKa of the compound
[5] = Lipophilicity, log D of the compound at pH 7.4 by chromatographic reverse phase method; details: reverse phase chromatography
[6] = Kinetic solubility of the compound at pH 7.4 using crystalline form of sample; details: read-out: Kinetic_solubility
Method in brief: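 Solubility at pH 7.4 measured from a 10 mM DMSO stock (stock concentration) of crystalline material, reported in μg/mL. Runs were at least duplicate unless otherwise footnoted.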

[7] = Melting point of the compound using crystalline form of sample
[8] = Thermodynamic solubility of compound in SLF at pH 6.9 using crystalline form of sample; details: read-out: Therm_solubility; method in brief: as §1
[9] = Thermodynamic solubility of compound in FaSSIF at pH 6.5 using crystalline form of sample; details: read-out: Therm_solubility; method in brief: as §2

Row | Tm [1] [°C] | solubility thermodynamic [2] [µg/mL] | solubility thermodynamic [3] [µg/mL] | pKa [4] | chromatographic logD [5] | solubility kinetic [6] [µg/mL] | Tm [7] [°C] | solubility thermodynamic [8] [µg/mL] | solubility thermodynamic [9] [µg/mL] | Structure (SMILES)
1 | 191 | 9 (≈ 20.9 µM) | 32 (≈ 74.2 µM) | 5 | 3.9 | 53 (≈ 123 µM) |  |  |  | COc1ccc(-c2c(C)nc3c(NCc4ccc(C(N)=O)cc4)nc(C)cn23)cc1OC
2 |  |  |  | 5.4 | 3.7 | 79 (≈ 183 µM) | 238 | 1 (≈ 2.32 µM) | 15 (≈ 34.8 µM) | COc1ccc(-c2c(C)nn3c(NCc4ccc(N(C)C)cc4)cc(C)nc23)cc1OC
3 |  |  |  | 5.4 | 4.3 | > 107 | 149 | 39 (≈ 100 µM) | 141 (≈ 362 µM) | COc1ccc(-c2c(C)nn3c(NCc4cccnc4)cc(C)nc23)cc1OC
4 |  |  |  | 5.7 | 5.2 | > 180 | 157 | 18 (≈ 45.4 µM) | 25 (≈ 63.1 µM) | COc1ccc(-c2c(C)nn3c(NCC4CCOCC4)cc(C)nc23)cc1OC
5 | 128 | 58 (≈ 149 µM) | 335 (≈ 860 µM) | 5.3 | 4.5 | 67 (≈ 172 µM) |  |  |  | COc1ccc(-c2c(C)nc3c(NCc4cccnc4)nc(C)cn23)cc1OC
6 |  |  |  | 6.7 | 6 | 64 (≈ 162 µM) | 90 | 29 (≈ 73.3 µM) | 233 (≈ 589 µM) | COc1ccc(-c2c(C)nc3c(NCC4CCOCC4)cc(C)cn23)cc1OC
7 |  |  |  | 2.9 | 3.9 | 19 (≈ 43.9 µM) | 167 | 10 (≈ 23.1 µM) | 32 (≈ 74 µM) | COc1ccc(-c2c(C)nn3c(NCc4ccc(N(C)C)cc4)nc(C)nc23)cc1OC
8 | 93 | 10 (≈ 25.2 µM) | 7 (≈ 17.7 µM) | 5.6 | 5.2 | 99 (≈ 250 µM) |  |  |  | COc1ccc(-c2c(C)nc3c(NCC4CCOCC4)nc(C)cn23)cc1OC
9 |  |  |  | 3.1 | 5.1 | > 165 | 143 | 18 (≈ 45.3 µM) | 29 (≈ 73 µM) | COc1ccc(-c2c(C)nn3c(NCC4CCOCC4)nc(C)nc23)cc1OC
10 |  |  |  | 6.6 | 4.3 | 29 (≈ 67.4 µM) | 203 | 2 (≈ 4.65 µM) | 6 (≈ 13.9 µM) | COc1ccc(-c2c(C)nc3c(NCc4ccc(C(N)=O)cc4)cc(C)cn23)cc1OC
11 |  |  |  | 2.5 | 4.5 | > 150 | 149 | 36 (≈ 92.2 µM) | 36 (≈ 92.2 µM) | COc1ccc(-c2c(C)nn3c(NCc4cccnc4)nc(C)nc23)cc1OC
12 |  |  |  | 4.4 | 6.4 | 44 (≈ 111 µM) | 104 | 3 (≈ 7.57 µM) | 13 (≈ 32.8 µM) | COc1ccc(-c2c(C)nn3c(NCC4CCOCC4)nc(C)cc23)cc1OC
13 |  |  |  | 6.5 | 4.9 | 86 (≈ 221 µM) | 85 | 33 (≈ 84.9 µM) | 109 (≈ 281 µM) | COc1ccc(-c2c(C)nc3c(NCc4cccnc4)cc(C)cn23)cc1OC
14 |  |  |  | 3.8 | 4.8 | 19 (≈ 44 µM) | 194 | < 6 | 5 (≈ 11.6 µM) | COc1ccc(-c2c(C)nn3c(NCc4ccc(C(N)=O)cc4)nc(C)cc23)cc1OC
15 |  |  |  | 2.8 | 5.5 | 35 (≈ 89.9 µM) | 101 | 6 (≈ 15.4 µM) | 31 (≈ 79.6 µM) | COc1ccc(-c2c(C)nn3c(NCc4cccnc4)nc(C)cc23)cc1OC
